Measured values taken from ChEMBL document CHEMBL1133012, “QSAR based on biological microcalorimetry” (J Med Chem, 2000).

Tests used:
[1] = Partition coefficient was obtained using Taylor-Aris diffusion process.; type: ADME; details: E. coli cells
Outline: (§1)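 Partition coefficient by Taylor-Aris diffusion in the same cells as the screen. Cells from a liquid-nitrogen ampule were put in 25 mL 1/4 Ringer's solution; 15 mL of this was diluted with a further 24 mL 1/4 Ringer's. Water bath held at 298.15 K. Carrier pumped at least 10 min or to stable baseline before first injection. Retention time and half-height peak width taken from dispersion curve. At least two replicates per solute.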

Escherichia coli [2] = test: Observed diffusion coefficient in organic solvent for Escherichia coli; type: ADME, organism-based; set-up: unit not given here; outline: as §1
Escherichia coli [3] = test: Normal diffusion coefficient in water for Escherichia coli; type: ADME, organism-based; set-up: unit not given here; outline: as §1
Escherichia coli [4] = test: Potency against Escherichia coli was determined microcalorimetrically at the dose of 2.619 uMol/L; type: functional, organism-based

| SMILES | logP [1] | Dobs (Escherichia coli [2]) | DW (Escherichia coli [3]) | Log D50 (Escherichia coli [4]) |
| --- | --- | --- | --- | --- |
| CC(C)(C)c1ccc(C(=O)NNC(=O)c2ccccc2)cc1 | -0.799 | 15.1 | 17.5 | 3.21 |
| O=C(NNC(=O)c1ccc([N+](=O)[O-])cc1)c1ccccc1 | -1.14 | 10.15 | 10.879 | 2.38 |
| Cc1ccc(C(=O)NNC(=O)c2ccccc2)cc1 | -0.956 | 11.02 | 12.24 | 2.54 |
| O=C(NNC(=O)c1ccccc1)c1ccccc1 | -1.09 | 9.2 | 9.94 | 2.28 |
| O=C(NNC(=O)c1ccc(Br)cc1)c1ccccc1 | -0.879 | 11.9 | 13.47 | 2.73 |
| COc1ccc(C(=O)NNC(=O)c2ccccc2)cc1 | -1 | 8.98 | 9.86 | 2.6 |
| CCCCCc1ccc(C(=O)NNC(=O)c2ccccc2)cc1 | -0.652 | 17.3 | 21.15 | 3.05 |
| O=C(NNC(=O)c1ccc(-c2ccccc2)cc1)c1ccccc1 | -0.787 | 14.6 | 16.98 | 3.24 |
